In ChEMBL document CHEMBL1149712, “Pyrrolidine-carboxamides and oxadiazoles as potent hNK1 antagonists” (Bioorg Med Chem Lett, 2007):

Tests used:
Substance-P receptor [1] = biological target: T1, Substance-P receptor (Homo sapiens, UniProt P25103); test: Displacement of [125I]SP from human NK1 receptor expressed in CHO cells; assay type: cell-based
Substance-P receptor [2] = biological target: T1, Substance-P receptor; test: Displacement of [125I]SP from human NK1 receptor expressed in CHO cells in presence of 50% human serum; assay type: cell-based
Gerbil, jird [3] = test: Inhibition of agonist-induced foot tapping in iv dosed gerbil after 24 hrs; assay type: functional; conditions: Meriones
Procedure, shortened: (§1)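 Gerbils received the test compound by iv infusion, followed by a central (icv) injection of an NK1 agonist at a set time after infusion (0, 4 or 24 h). The agonist-induced foot-tapping response was monitored for blockade. Results are reported as % inhibition at a single dose (mpk) or as ED50.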

Gerbil, jird [4] = test: Inhibition of agonist-induced foot tapping in iv dosed gerbil; assay type: functional; conditions: Meriones; procedure, shortened: as §1
Cytochrome P450 2D6 = Cytochrome P450 2D6 (Homo sapiens, UniProt P10635); test: Inhibition of human CYP2D6; assay type: ADME
Cytochrome P450 3A4 = Cytochrome P450 3A4 (Homo sapiens, UniProt P08684); test: Inhibition of human CYP3A4; assay type: ADME
Cytochrome P450 2C9 = Cytochrome P450 2C9 (Homo sapiens, UniProt P11712); test: Inhibition of human CYP2C9; assay type: ADME
Gerbil, jird [5] = test: Inhibition of agonist-induced foot tapping in gerbil at 2 mpk, iv after 24 hrs; assay type: functional; conditions: Meriones, 4 h, in the assay text read “after 4 hrs” for “after 24 hrs”; procedure, shortened: as §1
Gerbil, jird [6] = test: Inhibition of agonist-induced foot tapping in gerbil at 6 mpk, iv after 24 hrs; assay type: functional; conditions: Meriones; procedure, shortened: as §1
Gerbil, jird [7] = test: Inhibition of agonist-induced foot tapping in gerbil at 3 mpk, iv after 24 hrs; assay type: functional; conditions: Meriones; procedure, shortened: as §1
[8] = Half life in rat; assay type: ADME, organism-based; conditions: in vivo

Chain of Cytochrome P450 2C9 (P11712 whole entry): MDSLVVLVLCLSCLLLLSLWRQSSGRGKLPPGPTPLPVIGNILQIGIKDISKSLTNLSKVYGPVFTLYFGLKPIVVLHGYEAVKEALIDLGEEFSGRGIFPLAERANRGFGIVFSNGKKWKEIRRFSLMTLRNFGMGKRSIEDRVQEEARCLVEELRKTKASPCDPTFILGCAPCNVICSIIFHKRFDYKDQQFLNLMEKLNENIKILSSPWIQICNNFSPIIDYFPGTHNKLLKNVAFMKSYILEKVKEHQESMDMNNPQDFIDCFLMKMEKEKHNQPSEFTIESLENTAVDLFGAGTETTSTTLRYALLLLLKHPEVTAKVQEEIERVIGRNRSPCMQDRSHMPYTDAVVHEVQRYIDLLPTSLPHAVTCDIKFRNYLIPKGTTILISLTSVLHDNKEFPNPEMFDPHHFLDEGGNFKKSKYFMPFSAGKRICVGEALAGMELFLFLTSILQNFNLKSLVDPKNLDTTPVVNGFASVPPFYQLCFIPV
Chain of Cytochrome P450 3A4 (P08684 whole entry): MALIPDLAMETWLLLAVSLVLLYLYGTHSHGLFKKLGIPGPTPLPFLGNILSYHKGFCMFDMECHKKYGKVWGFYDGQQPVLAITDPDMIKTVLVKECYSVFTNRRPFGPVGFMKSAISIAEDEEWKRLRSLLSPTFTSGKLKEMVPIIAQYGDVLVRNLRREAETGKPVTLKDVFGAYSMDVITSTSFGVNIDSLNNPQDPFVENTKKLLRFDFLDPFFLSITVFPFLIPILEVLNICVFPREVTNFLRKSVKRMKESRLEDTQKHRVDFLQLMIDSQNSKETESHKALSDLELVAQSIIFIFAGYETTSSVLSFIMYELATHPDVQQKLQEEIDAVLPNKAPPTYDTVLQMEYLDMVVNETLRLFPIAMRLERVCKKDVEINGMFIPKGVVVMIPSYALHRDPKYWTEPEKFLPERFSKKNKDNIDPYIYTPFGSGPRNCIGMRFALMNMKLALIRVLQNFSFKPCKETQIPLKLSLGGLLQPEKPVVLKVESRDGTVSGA
T1 sequence (P25103 whole entry): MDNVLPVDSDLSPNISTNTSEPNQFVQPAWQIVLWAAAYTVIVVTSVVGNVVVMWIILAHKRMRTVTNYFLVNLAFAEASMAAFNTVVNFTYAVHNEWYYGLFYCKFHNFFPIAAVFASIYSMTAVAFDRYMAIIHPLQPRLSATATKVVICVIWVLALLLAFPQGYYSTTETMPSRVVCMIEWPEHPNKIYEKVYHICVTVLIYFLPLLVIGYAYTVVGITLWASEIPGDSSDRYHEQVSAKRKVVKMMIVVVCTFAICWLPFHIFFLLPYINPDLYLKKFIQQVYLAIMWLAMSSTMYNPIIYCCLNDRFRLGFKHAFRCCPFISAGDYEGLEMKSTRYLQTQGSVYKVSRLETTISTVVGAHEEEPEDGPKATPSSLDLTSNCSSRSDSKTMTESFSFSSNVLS
Chain of Cytochrome P450 2D6 (P10635 whole entry): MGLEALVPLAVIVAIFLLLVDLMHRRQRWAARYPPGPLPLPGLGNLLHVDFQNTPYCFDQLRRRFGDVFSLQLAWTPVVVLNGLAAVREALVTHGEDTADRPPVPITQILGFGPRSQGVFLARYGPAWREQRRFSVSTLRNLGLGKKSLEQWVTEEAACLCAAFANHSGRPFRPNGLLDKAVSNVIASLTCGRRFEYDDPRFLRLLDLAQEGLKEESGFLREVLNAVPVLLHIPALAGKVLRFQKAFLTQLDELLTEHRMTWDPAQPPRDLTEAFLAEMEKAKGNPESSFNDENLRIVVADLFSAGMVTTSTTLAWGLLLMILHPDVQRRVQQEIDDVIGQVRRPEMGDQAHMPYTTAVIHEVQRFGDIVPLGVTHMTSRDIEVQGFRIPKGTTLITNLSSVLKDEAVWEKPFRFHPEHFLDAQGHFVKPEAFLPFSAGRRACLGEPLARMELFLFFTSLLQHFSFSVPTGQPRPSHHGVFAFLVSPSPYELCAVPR

| Structure (SMILES) | IC50 (Substance-P receptor [1]) | IC50 (Substance-P receptor [2]) | further results |
| --- | --- | --- | --- |
| Cc1cnc(C(=O)N2C[C@H](C(=O)N(C)Cc3cc(C(F)(F)F)cc(C(F)(F)F)c3)[C@@H](c3ccc(F)cc3C)C2)cn1 | 0.09 nM | 8 nM | ED50 (Gerbil, jird [3]): 6 mg/kg; ED50 (Gerbil, jird [4]): 6 mg/kg; IC50 (Cytochrome P450 2D6): 73000 nM; IC50 (Cytochrome P450 3A4): 11000 nM; IC50 (Cytochrome P450 2C9): 43000 nM |
| CN(Cc1cc(C(F)(F)F)cc(C(F)(F)F)c1)C(=O)[C@H]1CN(C(=O)c2cncnc2)C[C@@H]1c1ccccc1 | 24 nM | – | – |
| CC(C)(C)OC(=O)N1CC[C@H](c2ccccc2)[C@@H](C(=O)NCc2cc(C(F)(F)F)cc(C(F)(F)F)c2)C1 | 450 nM | – | – |
| Cc1cnc(C(=O)N2C[C@H](C(=O)N(C)Cc3cc(C(F)(F)F)cc(C(F)(F)F)c3)[C@@H](c3ccccc3)C2)cn1 | 0.58 nM | – | – |
| CC(C)(C)OC(=O)N1C[C@H](C(=O)NCc2cc(C(F)(F)F)cc(C(F)(F)F)c2)[C@@H](c2ccccc2)C1 | 142 nM | – | – |
| CC(=O)N1CCC(C(=O)N2C[C@H](C(=O)N(C)C(C)(C)c3cc(C(F)(F)F)cc(C(F)(F)F)c3)[C@@H](c3ccc(F)cc3C)C2)CC1 | 0.05 nM | 0.51 nM | inhibition in vivo at 2 mg/kg (Gerbil, jird [5]): 100%; inhibition in vivo at 6 mg/kg (Gerbil, jird [6]): 2%; IC50 (Cytochrome P450 2D6): 57000 nM; IC50 (Cytochrome P450 3A4): 49000 nM; IC50 (Cytochrome P450 2C9): > 100000 nM |
| CC(=O)N1CCC(C(=O)N2C[C@H](c3nc(C(C)(C)c4cc(C(F)(F)F)cc(C(F)(F)F)c4)no3)[C@@H](c3ccc(F)cc3C)C2)CC1 | 0.07 nM | 2.8 nM | inhibition in vivo at 2 mg/kg (Gerbil, jird [5]): 92%; inhibition in vivo at 6 mg/kg (Gerbil, jird [6]): 1% |
| CC(=O)N1CCC(C(=O)N2C[C@@H](c3nc(C(C)(C)c4cc(C(F)(F)F)cc(C(F)(F)F)c4)no3)[C@H](c3ccc(F)cc3C)C2)CC1 | 0.17 nM | 20 nM | inhibition in vivo at 6 mg/kg (Gerbil, jird [6]): 1% |
| CC(=O)N1CCC(C(=O)N2C[C@H](c3noc(C(C)(C)c4cc(C(F)(F)F)cc(C(F)(F)F)c4)n3)[C@@H](c3ccc(F)cc3C)C2)CC1 | 0.07 nM | 6 nM | IC50 (Cytochrome P450 2D6): 63000 nM; IC50 (Cytochrome P450 3A4): 100000 nM; IC50 (Cytochrome P450 2C9): 9000 nM |
| CC(=O)N1CCC(C(=O)N2C[C@@H](c3noc(C(C)(C)c4cc(C(F)(F)F)cc(C(F)(F)F)c4)n3)[C@H](c3ccc(F)cc3C)C2)CC1 | 0.03 nM | 0.17 nM | inhibition in vivo at 6 mg/kg (Gerbil, jird [6]): 60% |
| CN(Cc1cc(C(F)(F)F)cc(C(F)(F)F)c1)C(=O)[C@H]1CN(CC2CCCCC2)C[C@@H]1c1ccccc1 | 62 nM | – | – |
| CN(Cc1cc(C(F)(F)F)cc(C(F)(F)F)c1)C(=O)[C@H]1CN(C(=O)c2ncccn2)C[C@@H]1c1ccccc1 | 0.84 nM | – | – |
| CN(Cc1cc(C(F)(F)F)cc(C(F)(F)F)c1)C(=O)[C@H]1CN(C(=O)c2cnccn2)C[C@@H]1c1ccccc1 | 0.74 nM | – | – |
| CN(Cc1cc(C(F)(F)F)cc(C(F)(F)F)c1)C(=O)[C@H]1CN(C(=O)c2ccncn2)C[C@@H]1c1ccccc1 | 3.4 nM | – | – |

The next lines start with results.

| IC50 (Substance-P receptor [1]) | IC50 (Substance-P receptor [2]) | Structure (SMILES) | further results |
| --- | --- | --- | --- |
| 0.79 nM | – | CN(Cc1cc(C(F)(F)F)cc(C(F)(F)F)c1)C(=O)[C@H]1CN(C(=O)NC2CCCCC2)C[C@@H]1c1ccccc1 | – |
| 4.1 nM | – | CN(Cc1cc(C(F)(F)F)cc(C(F)(F)F)c1)C(=O)[C@H]1CN(C(=O)C2CCNCC2)C[C@@H]1c1ccccc1 | – |
| 3.7 nM | – | CC(=O)N1CCC(C(=O)N2C[C@H](C(=O)N(C)Cc3cc(C(F)(F)F)cc(C(F)(F)F)c3)[C@H](c3ccccc3)C2)CC1 | – |
| 0.97 nM | – | CC(=O)N1CCC(C(=O)N2C[C@@H](C(=O)N(C)Cc3cc(C(F)(F)F)cc(C(F)(F)F)c3)[C@H](c3ccccc3)C2)CC1 | – |
| 11 nM | – | CN(Cc1cc(C(F)(F)F)cc(C(F)(F)F)c1)C(=O)[C@H]1CN(C(=O)OC(C)(C)C)C[C@@H]1c1ccccc1 | – |
| 0.68 nM | – | CN(Cc1cc(C(F)(F)F)cc(C(F)(F)F)c1)C(=O)[C@H]1CN(C(=O)C2CCCCC2)C[C@@H]1c1ccccc1 | – |
| 0.05 nM | 0.21 nM | CC(=O)N1CCC(C(=O)N2C[C@H](C(=O)N(C)Cc3cc(C(F)(F)F)cc(C(F)(F)F)c3)[C@@H](c3ccc(F)cc3C)C2)CC1 | inhibition in vivo at 2 mg/kg (Gerbil, jird [5]): 100%; inhibition in vivo at 6 mg/kg (Gerbil, jird [6]): 24%; IC50 (Cytochrome P450 2D6): 92000 nM; IC50 (Cytochrome P450 3A4): 11000 nM; IC50 (Cytochrome P450 2C9): 69000 nM |
| 13 nM | – | CN(Cc1cc(C(F)(F)F)cc(C(F)(F)F)c1)C(=O)[C@H]1CN(C(=O)N2CCCCC2)C[C@@H]1c1ccccc1 | – |
| 0.42 nM | 4.5 nM | CC(=O)N1CCC(C(=O)N2C[C@H](C(=O)N(C)Cc3cc(C(F)(F)F)cc(C(F)(F)F)c3)[C@@H](c3ccccc3)C2)CC1 (stereo in doubt; 8c) | inhibition in vivo at 3 mg/kg (Gerbil, jird [7]): 29%; ED50 (Gerbil, jird [4]): 0.41 mg/kg; IC50 (Cytochrome P450 2D6): 24000 nM; IC50 (Cytochrome P450 3A4): 18000 nM; half-life [8]: 42 min; IC50 (Cytochrome P450 2C9): 26000 nM |
| 0.12 nM | – | CC(=O)N1CCC(C(=O)N2C[C@H](C(=O)N(C)Cc3cc(C(F)(F)F)cc(C(F)(F)F)c3)[C@@H](c3ccccc3)C2)CC1 (stereo in doubt; 27) | – |
